# ChEMBL document CHEMBL1275293, “Aqua mediated synthesis of 2-amino-6-benzothiazol-2-ylsulfanyl-chromenes and its in vitro study, explanation of the structure-activity relationships (SARs) as antibacterial agent” (2010)
# Key:
# Format in all cases: functional
# Escherichia coli = test: Antimicrobial activity against Escherichia coli by broth microdilution method
# How it was run: (§1)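 Broth microdilution MIC following the NCCLS standard protocol, run in 96-well plates with 0.2 ml Mueller Hinton broth per well. Compounds were serially doubled from 0.5 to […] μg/ml, with ampicillin as reference. Inoculum was set to McFarland 0.5 turbidity, then diluted to about 5 × 10^5 cfu/ml per well. Plates included broth+inoculum and broth-only controls and were incubated overnight at 37 °C.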
# [1] = system: Staphylococcus epidermidis; test: Antimicrobial activity against Staphylococcus epidermidis by broth microdilution method; how it was run: as §1
# Pseudomonas aeruginosa = test: Antimicrobial activity against Pseudomonas aeruginosa by broth microdilution method; how it was run: as §1
# Staphylococcus aureus = test: Antimicrobial activity against Staphylococcus aureus by broth microdilution method; how it was run: as §1
SMILES,MIC (Escherichia coli) [µg/mL],MIC [1] [µg/mL],MIC (Pseudomonas aeruginosa) [µg/mL],MIC (Staphylococcus aureus) [µg/mL]
CCOC(=O)C1=C(N)Oc2ccc(Sc3nc4ccccc4[nH]3)cc2C1c1ccc([N+](=O)[O-])cc1 (stereo not given),16,32,8,16
COc1ccc2[nH]c(Sc3ccc4c(c3)C(c3cccs3)C(C#N)=C(N)O4)nc2c1 (stereo not given),125,250,125,250
COc1ccc(C2C(C#N)=C(N)Oc3ccc(Sc4nc5ccccc5s4)cc32)cc1 (stereo not given),32,16,2,8
N#CC1=C(N)Oc2ccc(Sc3nc4ccccc4s3)cc2C1c1cc2ccccc2nc1Cl (stereo not given),16,64,16,16
CCOC(=O)C1=C(N)Oc2ccc(Sc3nc4cc(OC)ccc4[nH]3)cc2C1c1cccs1 (stereo not given),125,125,125,125
N#CC1=C(N)Oc2ccc(Sc3nc4ccccc4s3)cc2C1c1cccs1 (stereo not given),2,64,32,2
N#CC1=C(N)Oc2ccc(Sc3nc4ccccc4s3)cc2C1c1ccc(Cl)cc1 (stereo not given),32,32,16,4
CCOC(=O)C1=C(N)Oc2ccc(Sc3nc4cc(OC)ccc4[nH]3)cc2C1c1cccc([N+](=O)[O-])c1 (stereo not given),125,125,125,125
N#CC1=C(N)Oc2ccc(Sc3nc4ccccc4s3)cc2C1c1ccc2c(c1)OCO2 (stereo not given),1,4,8,8
CCOC(=O)C1=C(N)Oc2ccc(Sc3nc4cc(OC)ccc4[nH]3)cc2C1c1ccc(Cl)cc1 (stereo not given),64,64,64,32
N#CC1=C(N)Oc2ccc(Sc3nc4ccccc4s3)cc2C1c1ccc2ccccc2c1 (stereo not given),16,32,8,16
N#CC1=C(N)Oc2ccc(Sc3nc4ccccc4s3)cc2C1c1ccccc1 (stereo not given),16,8,32,4
CCOC(=O)C1=C(N)Oc2ccc(Sc3nc4ccccc4[nH]3)cc2C1c1cccc([N+](=O)[O-])c1 (stereo not given),32,64,32,64
CCOC(=O)C1=C(N)Oc2ccc(Sc3nc4cc(OC)ccc4[nH]3)cc2C1c1ccc2c(c1)OCO2 (stereo not given),125,125,125,125
CCOC(=O)C1=C(N)Oc2ccc(Sc3nc4cc(OC)ccc4[nH]3)cc2C1c1ccc([N+](=O)[O-])cc1 (stereo not given),64,64,32,64
N#CC1=C(N)Oc2ccc(Sc3nc4ccccc4[nH]3)cc2C1c1ccc(Cl)cc1 (stereo not given),16,16,16,16
N#CC1=C(N)Oc2ccc(Sc3nc4ccccc4s3)cc2C1c1c[nH]c2ccccc12 (stereo not given),0.5,32,16,2
CCOC(=O)C1=C(N)Oc2ccc(Sc3nc4ccccc4[nH]3)cc2C1c1ccc(Cl)cc1 (stereo not given),64,64,8,32
CCOC(=O)C1=C(N)Oc2ccc(Sc3nc4ccccc4[nH]3)cc2C1c1cccs1 (stereo not given),125,125,125,125
COc1ccc2[nH]c(Sc3ccc4c(c3)C(c3ccc([N+](=O)[O-])cc3)C(C#N)=C(N)O4)nc2c1 (stereo not given),16,16,8,16
